This passage reports Ratio Ki, inhibition and Ki results from ChEMBL document CHEMBL1154596, “The effects of C-terminal modifications on the opioid activity of [N-benzylTyr(1)]dynorphin A-(1-11) analogues” (J Med Chem, 2009).

Structures are written as SMILES. Where only a bound is given, the exact number is not on record here.

The species named for assay [1] is Rattus norvegicus. Put plainly: Selectivity ratio of Ki for rat kappa opioid receptor to Ki for rat mu opioid receptor.
For assay [2], the target named is Kappa-type opioid receptor (Rattus norvegicus) (UniProt P34975). Put plainly: Activity at rat kappa opioid receptor expressed in CHO cells assessed as inhibition of adenylyl cyclase activity at 10 uM relative to Dyn A-(1-13)NH2. The assay is classed as functional, cell-based. The method in brief: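 CHO cells stably expressing cloned rat KOR. Adenylyl cyclase inhibition was measured with each peptide at 10 μM. Efficacy is expressed relative to the maximal inhibition by the reference agonist Dyn A-(1-13)NH2 (100 nM). Values are mean ± SEM of at least three independent experiments.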
Chain of Kappa-type opioid receptor (Rattus norvegicus) (P34975 whole entry): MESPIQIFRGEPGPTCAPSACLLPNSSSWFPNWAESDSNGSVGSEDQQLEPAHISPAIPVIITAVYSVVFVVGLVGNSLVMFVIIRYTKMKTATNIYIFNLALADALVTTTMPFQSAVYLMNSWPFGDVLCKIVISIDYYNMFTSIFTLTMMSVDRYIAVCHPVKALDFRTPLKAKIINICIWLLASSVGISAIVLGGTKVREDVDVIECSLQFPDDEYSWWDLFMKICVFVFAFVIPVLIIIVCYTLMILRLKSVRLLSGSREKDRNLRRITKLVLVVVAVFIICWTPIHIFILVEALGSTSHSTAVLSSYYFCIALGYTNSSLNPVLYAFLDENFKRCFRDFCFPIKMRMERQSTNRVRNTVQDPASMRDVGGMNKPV

Assay [3] can be described thus: Selectivity ratio of Ki for rat kappa opioid receptor to Ki for mouse delta opioid receptor.
Assay [4] addresses Kappa-type opioid receptor (Rattus norvegicus, UniProt P34975). Briefly: Displacement of [3H]diprenorphine from rat kappa opioid receptor expressed in CHO cells. The assay is classed as cell-based. The method in brief:
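Radioligand competition binding on membranes of CHO cells stably expressing cloned rat KOR, rat MOR or mouse DOR. […] Ki values are mean ± SEM of at least three independent experiments.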

For assay [5], the target named is Delta-type opioid receptor (Mus musculus, UniProt P32300). Briefly: Displacement of [3H]DPDPE from mouse delta opioid receptor expressed in CHO cells. The assay is classed as cell-based. A digest of the protocol:
(§1)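 Radioligand competition binding on membranes of CHO cells stably expressing cloned rat KOR, rat MOR or mouse DOR. Ki values are mean ± SEM of at least three independent experiments.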

The target of assay [6] is Mu-type opioid receptor (Rattus norvegicus, UniProt P33535). Put plainly: Displacement of [3H]DAMGO from rat mu opioid receptor expressed in CHO cells. It counts as cell-based. The method in brief:
as §1

Chain of Kappa-type opioid receptor (P34975 whole entry): as above
Chain of Delta-type opioid receptor (P32300 whole entry): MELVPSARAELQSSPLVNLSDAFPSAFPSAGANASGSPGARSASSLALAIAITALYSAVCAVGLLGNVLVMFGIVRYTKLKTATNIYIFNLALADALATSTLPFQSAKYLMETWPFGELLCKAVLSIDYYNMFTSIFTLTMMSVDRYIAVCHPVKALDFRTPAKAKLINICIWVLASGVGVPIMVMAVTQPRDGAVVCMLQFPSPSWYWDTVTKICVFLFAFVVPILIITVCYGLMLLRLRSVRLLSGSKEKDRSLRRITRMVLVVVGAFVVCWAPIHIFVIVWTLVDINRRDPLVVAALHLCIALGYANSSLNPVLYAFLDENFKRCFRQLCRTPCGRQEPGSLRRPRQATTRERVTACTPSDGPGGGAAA
Chain of Mu-type opioid receptor (P33535 whole entry): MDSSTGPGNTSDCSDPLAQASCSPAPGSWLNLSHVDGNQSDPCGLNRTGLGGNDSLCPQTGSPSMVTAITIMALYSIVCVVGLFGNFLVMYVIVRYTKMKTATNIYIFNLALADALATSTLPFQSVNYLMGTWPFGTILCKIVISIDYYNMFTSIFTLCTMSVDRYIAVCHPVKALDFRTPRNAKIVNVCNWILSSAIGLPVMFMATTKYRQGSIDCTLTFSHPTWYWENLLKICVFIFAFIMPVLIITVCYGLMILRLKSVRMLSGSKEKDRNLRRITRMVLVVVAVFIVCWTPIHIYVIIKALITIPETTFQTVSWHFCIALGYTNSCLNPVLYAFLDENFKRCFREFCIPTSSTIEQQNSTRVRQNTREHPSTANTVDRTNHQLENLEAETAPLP

As for `CC(C)C[C@H](NC(=O)[C@H](Cc1ccccc1)NC(=O)CNC(=O)CNC(=O)[C@H](Cc1ccc(O)cc1)NCc1ccccc1)C(=O)N[C@@H](CCCNC(=N)N)C(=O)N[C@@H](CCCNC(=N)N)C(=O)N[C@H](C)C(=O)N[C@@H](CCCNC(=N)N)C(=O)N1CCC[C@@H]1C(=O)N[C@@H](CCCCN)C(N)=O`, the Ratio Ki amounted to 15 in assay [1] and 109 in assay [3]. In assay [2], the inhibition is 70%.

With `CC(=O)NC[C@H](NC(=O)[C@H](CCCNC(=N)N)NC(=O)[C@H](CCCNC(=N)N)NC(=O)[C@@H](CC(N)=O)NC(=O)[C@H](Cc1ccccc1)NC(=O)CNC(=O)CNC(=O)[C@H](Cc1ccc(O)cc1)NCc1ccccc1)C(=O)N[C@@H](CCCNC(=N)N)C(=O)N1CCC[C@H]1C(=O)N[C@@H](CCCCN)C(N)=O`, the figures for the Ki in assay [4], in assay [5] and in assay [6] were 66.9 nM, over 10000 nM and 1660 nM, respectively. Besides, the values for the Ratio Ki in assay [1] and in assay [3] were 25 and 149, respectively.

Regarding `CC[C@H](C)[C@H](NC(=O)[C@H](CCCNC(=N)N)N(C)C(=O)[C@H](CCCNC(=N)N)NC(=O)[C@H](CC(C)C)NC(=O)[C@H](Cc1ccccc1)NC(=O)CNC(=O)CNC(=O)[C@H](Cc1ccc(O)cc1)NCc1ccccc1)C(=O)N[C@@H](CCCNC(=N)N)C(=O)N1CCC[C@@H]1C(=O)N[C@@H](CCCCN)C(N)=O`, the inhibition in assay [2] is 70%.

As for `CC(C)C[C@H](NC(=O)[C@H](Cc1ccccc1)NC(=O)CNC(=O)CNC(=O)[C@H](Cc1ccc(O)cc1)NCc1ccccc1)C(=O)N[C@@H](CCCNC(=N)N)C(=O)N(C)[C@@H](CCCNC(=N)N)C(=O)N[C@H](C)C(=O)N[C@@H](CCCNC(=N)N)C(=O)N1CCC[C@@H]1C(=O)N[C@@H](CCCCN)C(N)=O`, the Ratio Ki turned out to be 16 in assay [1] and 151 in assay [3]. In addition, the inhibition in assay [2] is 70%.

For the compound `CC(C)C[C@H](NC(=O)[C@H](Cc1ccccc1)NC(=O)CNC(=O)CNC(=O)[C@H](Cc1ccc(O)cc1)NCc1ccccc1)C(=O)N[C@@H](CCCNC(=N)N)C(=O)N(C)[C@@H](CCCNC(=N)N)C(=O)N[C@H](C)C(=O)N[C@@H](CCCNC(=N)N)C(=O)N1CCC[C@H]1C(=O)N[C@@H](CCCCN)C(N)=O`, the Ratio Ki in assay [1] was 14; in assay [3] it was 147. Moreover, the inhibition in assay [2] is 70%.

Consider `CC(C)C[C@H](NC(=O)[C@H](Cc1ccccc1)NC(=O)CNC(=O)CNC(=O)[C@H](Cc1ccc(O)cc1)NCc1ccccc1)C(=O)N[C@@H](CCCNC(=N)N)C(=O)N[C@@H](CCCNC(=N)N)C(=O)N[C@H](C)C(=O)N[C@@H](CCCNC(=N)N)C(=O)N1CCC[C@H]1C(=O)N[C@@H](CCCCN)C(N)=O`, for which the Ratio Ki in assay [1] amounted to 11; in assay [3], 80. The inhibition in assay [2] came out at 70%.

As for `CC[C@H](C)[C@H](NC(=O)[C@H](CCCNC(=N)N)N(C)C(=O)[C@H](CCCNC(=N)N)NC(=O)[C@H](CC(C)C)NC(=O)[C@H](Cc1ccccc1)NC(=O)CNC(=O)CNC(=O)[C@H](Cc1ccc(O)cc1)NCc1ccccc1)C(=O)N[C@@H](CCCNC(=N)N)C(=O)N1CCC[C@H]1C(=O)N[C@@H](CCCCN)C(N)=O`, in assay [2], the inhibition is 70%.
